According to ChEMBL document CHEMBL4689842, “EUbOPEN Chemogenomics Library wave 1” (2021):

System: HEK-293T
Assay: Multiplex assay against HEK293T;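 for Population Tubulin-Different-Phenotype (%): share of the cells with healthy nuclei that show this phenotype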
Assay type: toxicity, cell-based
Details: human
Procedure, shortened: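 Live cells were stained at seeding with Hoechst33342, BioTracker Green Microtubule Cytoskeleton Dye, MitoTracker Red and Annexin V Alexa Fluor 680, then imaged on a CQ1 microscope at 37°C and 5% CO2 after compound addition. CellPathfinder machine-learning gating split cells into Hoechst high-intensity objects or normal cells. Normal cells were split into healthy, pyknosed or fragmented nuclei, and pyknosed cells into mitotic or apoptotic. Tubulin, mitochondrial-mass and membrane-permeability phenotypes are per cents of healthy-nucleus cells.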

[1] = 12 h, 1 µM, compound concentration 1 uM, replicate 1
[2] = 12 h, 1 µM, compound concentration 1 uM, replicate 2
[3] = 12 h, 10 µM, compound concentration 10 uM, replicate 1
[4] = 12 h, 10 µM, compound concentration 10 uM, replicate 2
[5] = 24 h, 1 µM, compound concentration 1 uM, replicate 1
[6] = 24 h, 1 µM, compound concentration 1 uM, replicate 2
[7] = 24 h, 10 µM, compound concentration 10 uM, replicate 1
[8] = 24 h, 10 µM, compound concentration 10 uM, replicate 2
[9] = 48 h, 1 µM, compound concentration 1 uM, replicate 1
[10] = 48 h, 1 µM, compound concentration 1 uM, replicate 2
[11] = 48 h, 10 µM, compound concentration 10 uM, replicate 1
[12] = 48 h, 10 µM, compound concentration 10 uM, replicate 2

## CC(C)(O)CNc1ncc(-c2ccnc(Nc3ccnc(Cl)c3)n2)c(CC2CC2)n1
[1]
  Population Apoptotic (%): 59%
  Population Fragmented Nuclei (%): 14%
  Population Healthy Nuclei (%): 25%
  Population Hoechst High Intensity Objects (%): 16%
  Population Membrane Permeable-Phenotype (%): 4%
  Population Mitochondria Different-Phenotype (%): 90%
  Population Mitotic Cells (%): 40%
  Population Normal (%): 83%
  Population Pyknosed Nuclei (%): 59%
  Population Tubulin-Different-Phenotype (%): 75%
  Total Cell Count: 287
[2]
  Population Apoptotic (%): 17%
  Population Fragmented Nuclei (%): 9%
  Population Healthy Nuclei (%): 23%
  Population Hoechst High Intensity Objects (%): 8%
  Population Membrane Permeable-Phenotype (%): 13%
  Population Mitochondria Different-Phenotype (%): 13%
  Population Mitotic Cells (%): 82%
  Population Normal (%): 91%
  Population Pyknosed Nuclei (%): 67%
  Population Tubulin-Different-Phenotype (%): 31%
  Total Cell Count: 133
[3]
  Population Apoptotic (%): 72%
  Population Fragmented Nuclei (%): 11%
  Population Healthy Nuclei (%): 5%
  Population Hoechst High Intensity Objects (%): 23%
  Population Membrane Permeable-Phenotype (%): 13%
  Population Mitochondria Different-Phenotype (%): 93%
  Population Mitotic Cells (%): 27%
  Population Normal (%): 76%
  Population Pyknosed Nuclei (%): 83%
  Population Tubulin-Different-Phenotype (%): 86%
  Total Cell Count: 381
[4]
  Population Apoptotic (%): 52%
  Population Fragmented Nuclei (%): 4%
  Population Healthy Nuclei (%): 3%
  Population Hoechst High Intensity Objects (%): 14%
  Population Membrane Permeable-Phenotype (%): 28%
  Population Mitochondria Different-Phenotype (%): 85%
  Population Mitotic Cells (%): 47%
  Population Normal (%): 85%
  Population Pyknosed Nuclei (%): 91%
  Population Tubulin-Different-Phenotype (%): 42%
  Total Cell Count: 213
[5]
  Population Apoptotic (%): 49%
  Population Fragmented Nuclei (%): 12%
  Population Healthy Nuclei (%): 28%
  Population Hoechst High Intensity Objects (%): 15%
  Population Membrane Permeable-Phenotype (%): 1%
  Population Mitochondria Different-Phenotype (%): 82%
  Population Mitotic Cells (%): 50%
  Population Normal (%): 84%
  Population Pyknosed Nuclei (%): 58%
  Population Tubulin-Different-Phenotype (%): 89%
  Total Cell Count: 319
[6]
  Population Apoptotic (%): 27%
  Population Fragmented Nuclei (%): 9%
  Population Healthy Nuclei (%): 34%
  Population Hoechst High Intensity Objects (%): 5%
  Population Membrane Permeable-Phenotype (%): 6%
  Population Mitochondria Different-Phenotype (%): 27%
  Population Mitotic Cells (%): 72%
  Population Normal (%): 94%
  Population Pyknosed Nuclei (%): 56%
  Population Tubulin-Different-Phenotype (%): 68%
  Total Cell Count: 145
[7]
  Population Apoptotic (%): 73%
  Population Fragmented Nuclei (%): 15%
  Population Healthy Nuclei (%): 3%
  Population Hoechst High Intensity Objects (%): 23%
  Population Membrane Permeable-Phenotype (%): 11%
  Population Mitochondria Different-Phenotype (%): 100%
  Population Mitotic Cells (%): 26%
  Population Normal (%): 76%
  Population Pyknosed Nuclei (%): 81%
  Population Tubulin-Different-Phenotype (%): 100%
  Total Cell Count: 382
[8]
  Population Apoptotic (%): 64%
  Population Fragmented Nuclei (%): 2%
  Population Healthy Nuclei (%): 2%
  Population Hoechst High Intensity Objects (%): 16%
  Population Membrane Permeable-Phenotype (%): 40%
  Population Mitochondria Different-Phenotype (%): 80%
  Population Mitotic Cells (%): 35%
  Population Normal (%): 83%
  Population Pyknosed Nuclei (%): 94%
  Population Tubulin-Different-Phenotype (%): 40%
  Total Cell Count: 208
[9]
  Population Apoptotic (%): 40%
  Population Fragmented Nuclei (%): 22%
  Population Healthy Nuclei (%): 29%
  Population Hoechst High Intensity Objects (%): 17%
  Population Membrane Permeable-Phenotype (%): 3%
  Population Mitochondria Different-Phenotype (%): 62%
  Population Mitotic Cells (%): 59%
  Population Normal (%): 82%
  Population Pyknosed Nuclei (%): 47%
  Population Tubulin-Different-Phenotype (%): 68%
  Total Cell Count: 360
[10]
  Population Apoptotic (%): 25%
  Population Fragmented Nuclei (%): 5%
  Population Healthy Nuclei (%): 68%
  Population Hoechst High Intensity Objects (%): 5%
  Population Membrane Permeable-Phenotype (%): 10%
  Population Mitochondria Different-Phenotype (%): 10%
  Population Mitotic Cells (%): 75%
  Population Normal (%): 94%
  Population Pyknosed Nuclei (%): 26%
  Population Tubulin-Different-Phenotype (%): 57%
  Total Cell Count: 209
[11]
  Population Apoptotic (%): 72%
  Population Fragmented Nuclei (%): 22%
  Population Healthy Nuclei (%): 1%
  Population Hoechst High Intensity Objects (%): 28%
  Population Membrane Permeable-Phenotype (%): 25%
  Population Mitochondria Different-Phenotype (%): 100%
  Population Mitotic Cells (%): 27%
  Population Normal (%): 71%
  Population Pyknosed Nuclei (%): 76%
  Population Tubulin-Different-Phenotype (%): 100%
  Total Cell Count: 373
[12]
  Population Apoptotic (%): 63%
  Population Fragmented Nuclei (%): 6%
  Population Healthy Nuclei (%): 3%
  Population Hoechst High Intensity Objects (%): 16%
  Population Membrane Permeable-Phenotype (%): 0%
  Population Mitochondria Different-Phenotype (%): 71%
  Population Mitotic Cells (%): 36%
  Population Normal (%): 83%
  Population Pyknosed Nuclei (%): 89%
  Population Tubulin-Different-Phenotype (%): 71%
  Total Cell Count: 212

## CN(C)C(=O)/C(C#N)=C/c1ccc(-c2nc3cnc4[nH]ccc4c3n2C2CCCCC2)o1
[1]
  Population Apoptotic (%): 48%
  Population Fragmented Nuclei (%): 9%
  Population Healthy Nuclei (%): 42%
  Population Hoechst High Intensity Objects (%): 12%
  Population Membrane Permeable-Phenotype (%): 2%
  Population Mitochondria Different-Phenotype (%): 68%
  Population Mitotic Cells (%): 51%
  Population Normal (%): 87%
  Population Pyknosed Nuclei (%): 48%
  Population Tubulin-Different-Phenotype (%): 44%
  Total Cell Count: 283
[2]
  Population Apoptotic (%): 21%
  Population Fragmented Nuclei (%): 6%
  Population Healthy Nuclei (%): 46%
  Population Hoechst High Intensity Objects (%): 5%
  Population Membrane Permeable-Phenotype (%): 5%
  Population Mitochondria Different-Phenotype (%): 36%
  Population Mitotic Cells (%): 78%
  Population Normal (%): 94%
  Population Pyknosed Nuclei (%): 46%
  Population Tubulin-Different-Phenotype (%): 37%
  Total Cell Count: 175
[3]
  Population Apoptotic (%): 41%
  Population Fragmented Nuclei (%): 24%
  Population Healthy Nuclei (%): 39%
  Population Hoechst High Intensity Objects (%): 37%
  Population Membrane Permeable-Phenotype (%): 17%
  Population Mitochondria Different-Phenotype (%): 63%
  Population Mitotic Cells (%): 58%
  Population Normal (%): 62%
  Population Pyknosed Nuclei (%): 36%
  Population Tubulin-Different-Phenotype (%): 60%
  Total Cell Count: 451
[4]
  Population Apoptotic (%): 32%
  Population Fragmented Nuclei (%): 17%
  Population Healthy Nuclei (%): 43%
  Population Hoechst High Intensity Objects (%): 25%
  Population Membrane Permeable-Phenotype (%): 15%
  Population Mitochondria Different-Phenotype (%): 50%
  Population Mitotic Cells (%): 67%
  Population Normal (%): 74%
  Population Pyknosed Nuclei (%): 39%
  Population Tubulin-Different-Phenotype (%): 79%
  Total Cell Count: 219
[5]
  Population Apoptotic (%): 46%
  Population Fragmented Nuclei (%): 10%
  Population Healthy Nuclei (%): 45%
  Population Hoechst High Intensity Objects (%): 14%
  Population Membrane Permeable-Phenotype (%): 2%
  Population Mitochondria Different-Phenotype (%): 60%
  Population Mitotic Cells (%): 53%
  Population Normal (%): 85%
  Population Pyknosed Nuclei (%): 44%
  Population Tubulin-Different-Phenotype (%): 40%
  Total Cell Count: 316
[6]
  Population Apoptotic (%): 21%
  Population Fragmented Nuclei (%): 8%
  Population Healthy Nuclei (%): 68%
  Population Hoechst High Intensity Objects (%): 2%
  Population Membrane Permeable-Phenotype (%): 10%
  Population Mitochondria Different-Phenotype (%): 23%
  Population Mitotic Cells (%): 78%
  Population Normal (%): 97%
  Population Pyknosed Nuclei (%): 22%
  Population Tubulin-Different-Phenotype (%): 34%
  Total Cell Count: 239
[7]
  Population Apoptotic (%): 44%
  Population Fragmented Nuclei (%): 25%
  Population Healthy Nuclei (%): 39%
  Population Hoechst High Intensity Objects (%): 41%
  Population Membrane Permeable-Phenotype (%): 9%
  Population Mitochondria Different-Phenotype (%): 61%
  Population Mitotic Cells (%): 55%
  Population Normal (%): 58%
  Population Pyknosed Nuclei (%): 35%
  Population Tubulin-Different-Phenotype (%): 57%
  Total Cell Count: 448
[8]
  Population Apoptotic (%): 34%
  Population Fragmented Nuclei (%): 22%
  Population Healthy Nuclei (%): 56%
  Population Hoechst High Intensity Objects (%): 30%
  Population Membrane Permeable-Phenotype (%): 7%
  Population Mitochondria Different-Phenotype (%): 49%
  Population Mitotic Cells (%): 65%
  Population Normal (%): 69%
  Population Pyknosed Nuclei (%): 21%
  Population Tubulin-Different-Phenotype (%): 72%
  Total Cell Count: 280
[9]
  Population Apoptotic (%): 45%
  Population Fragmented Nuclei (%): 13%
  Population Healthy Nuclei (%): 49%
  Population Hoechst High Intensity Objects (%): 13%
  Population Membrane Permeable-Phenotype (%): 2%
  Population Mitochondria Different-Phenotype (%): 21%
  Population Mitotic Cells (%): 54%
  Population Normal (%): 86%
  Population Pyknosed Nuclei (%): 37%
  Population Tubulin-Different-Phenotype (%): 30%
  Total Cell Count: 381
[10]
  Population Apoptotic (%): 15%
  Population Fragmented Nuclei (%): 9%
  Population Healthy Nuclei (%): 80%
  Population Hoechst High Intensity Objects (%): 3%
  Population Membrane Permeable-Phenotype (%): 8%
  Population Mitochondria Different-Phenotype (%): 5%
  Population Mitotic Cells (%): 84%
  Population Normal (%): 96%
  Population Pyknosed Nuclei (%): 10%
  Population Tubulin-Different-Phenotype (%): 21%
  Total Cell Count: 389
[11]
  Population Apoptotic (%): 46%
  Population Fragmented Nuclei (%): 26%
  Population Healthy Nuclei (%): 46%
  Population Hoechst High Intensity Objects (%): 34%
  Population Membrane Permeable-Phenotype (%): 13%
  Population Mitochondria Different-Phenotype (%): 29%
  Population Mitotic Cells (%): 53%
  Population Normal (%): 65%
  Population Pyknosed Nuclei (%): 27%
  Population Tubulin-Different-Phenotype (%): 40%
  Total Cell Count: 490
[12]
  Population Apoptotic (%): 35%
  Population Fragmented Nuclei (%): 18%
  Population Healthy Nuclei (%): 67%
  Population Hoechst High Intensity Objects (%): 21%
  Population Membrane Permeable-Phenotype (%): 10%
  Population Mitochondria Different-Phenotype (%): 17%
  Population Mitotic Cells (%): 64%
  Population Normal (%): 78%
  Population Pyknosed Nuclei (%): 13%
  Population Tubulin-Different-Phenotype (%): 49%
  Total Cell Count: 338
